Assay outcomes as filed in PubChem.
HCV NS3 hel inh: HCV NS3 helicase inhibition; 290,000 compounds, 0.56% hits; inhibition, % at 10.9 µM; NS3 helicase DNA unwinding, Cy5 molecular beacon fluorescence;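 active means inhibition above the mean of all tested compounds plus 3 SD, set per campaign, cut at about 35% in these data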
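System: Hepatitis C virus NS3 helicase domain fragment enzyme | Reagent: Annealed dual-labelled DNA beacon duplex, ATP-started | Compound dosing: 10.9 µM single point, 0.8% DMSO | Incubation: 1 h reaction at 25 °C, ATP-initiated | Technique: Cy5 fluorescence | Evaluation: Percent inhibition from t60/t0 fluorescence ratio | Benchmarks: Low DMSO, high thioflavine S at 110 µM | Replication: Singlicate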
core dimer inh: blocks dimerization of HCV core protein | TR-FRET GST/Flag-core106 dimerization, 1536-well | inhibition, % at 5 µM | 300,000 compounds, 0.33% hits | AID 1899;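 active means inhibition above the mean of all tested compounds plus 3 SD, set per screening campaign, cut at about 45% in these data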
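System: GST-tagged and Flag-tagged HCV core protein residues 1-106 / Input: core106 proteins, GST 13.5 nM and Flag 17 nM / Buffer or medium: KF-containing HEPES buffer, pH 7.45, DTT, CHAPS, BSA / Probe or stimulus: Eu-anti-GST and XL665-anti-Flag labelled anti-tag antibodies / Schedule: 4 h, 22.5 °C incubation / Technique: TR-FRET 671 and 617 nm emission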
MLLE-PAM2 inh: inhibitors of microRNA-mediated deadenylation, human PABP1 MLLE binding | 360,000 compounds, 0.36% hits | GST-MLLE / FITC-PAM2 fluorescence polarization | P11940 | inhibition, % at 20 µM; in the data active means inhibition above about 35%, passing the limit was not always enough
DNA FID counter-1: displaces DNA intercalator in HCV helicase counter-screen; DNA fluorescent intercalator displacement, fluorescence; 290,000 compounds, 0.17% hits; inhibition, % at 7.9 µM; AID 1845; in the data active means inhibition above about 37%;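 further: higher means more ethidium bromide displaced from hairpin DNA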
eIF4H FP inh: inhibitors of RNA binding by human eIF4H; eIF4H fluorescence polarization binding assay; Q15056; inhibition, % at 35 µM; 290,000 compounds, 0.94% hits;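 further: calls also rest on retests at 20 µM and on dose response follow-up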
PABP FP inh: PABP-poly(A) binding inhibition; P11940; PABP-poly(A) RNA binding, fluorescence polarization; inhibition, % at 35 µM; 290,000 compounds, 1% hits; AID 2014;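 further: calls also rest on retests at 20 µM and on dose response follow-up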
NS3 helicase cf: confirmation of Hepatitis C virus NS3 helicase inhibitors; shares compounds with HCV NS3 hel inh; NS3 helicase DNA unwinding, Cy5 molecular beacon fluorescence; inhibition, % at 10.9 µM; 1,600 compounds, 31% hits;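 active means inhibition above the mean of all tested compounds plus 3 SD, cutoff set per campaign, cut at about 36% in these data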
DNA FID counter-2: intercalator displacement, NS3 helicase counter-screen | shares compounds with HCV NS3 hel inh | DNA fluorescent intercalator displacement, fluorescence | inhibition, % at 7.9 µM | 1,600 compounds, 4% hits; in the data active means inhibition above about 37%;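 further: higher means more displacement of ethidium bromide from the DNA hairpin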
FID counter DR: DNA intercalator displacement in dose response; shares compounds with HCV NS3 hel inh; fluorescent intercalator displacement from DNA, fluorescence; IC50, µM; 120 tested, under 10 active
Numbers stand for hits; . = inactive; / = no result shown. Compounds with a hit are over-represented: about 2% of the library has one in this group of screens. Unless noted, how the calls were made is not given here.

SMILES	HCV NS3 hel inh	core dimer inh	MLLE-PAM2 inh	DNA FID counter-1	eIF4H FP inh	PABP FP inh	NS3 helicase cf	DNA FID counter-2	others
O=C(O)/C=C/c1ccc2c(-c3ccccc3)onc2c1	53.5	.	.	.	.	.	.	.
CCCC(=O)Nc1ccc(-c2csc(N/N=C\c3ccncc3)n2)cc1	38	.	.	.	.	.	.	.
CC(=O)c1c(NC(=O)c2ccccc2)[nH]c(-c2ccccc2)nc1=S	.	.	39	.	.	.	/	/
O=C(O)CCNc1nc(-c2ccccc2)nc2ccccc12	.	.	.	.	.	.	/	/
CC(Sc1ccc2c(c1)OCCO2)C(=O)Nc1ncc(Cl)cc1Cl (centres undefined)	.	.	43.2	.	.	.	/	/
C[N+](C)(C)C[C@H](O)CC(=O)[O-]	/	.	.	/	/	/	/	/
C=CCN1C(=O)/C(=C/c2ccsc2)SC1=S	.	.	.	.	.	.	/	/
CCCN1C(=O)SC(CC(=O)Nc2ccc(C)cc2)C1=O (centres undefined)	.	.	45	.	.	.	/	/
O=C(CSc1nnc(-c2ccco2)o1)c1ccc[nH]1	.	62.7	.	.	83.1	.	/	/
CCOC(=O)c1cc2c(C)n(-c3ccc(OCC)cc3)c(C)c2ccc1=O	55	.	.	.	.	.	.	.
CO/N=C/c1ccc(N2CCN(C(=O)c3ccc(F)cc3)CC2)c([N+](=O)[O-])c1	40	.	.	.	.	.	.	.
CSCc1c(C(=O)Nc2ccccc2N2CCOCC2)oc2ccccc12	/	/	.	/	/	/	/	/
O=c1c2ccccc2sc2nc(C3CCCCC3)n(Cc3ccco3)c(=O)c12	39.6	/	.	.	.	.	.	.
O=C1c2ccccc2C(=O)c2c(/C=C/N3CCCCC3)ccnc21	/	/	43	/	/	/	/	/
O=C1c2ccccc2[C@@H]2C[C@@H](O)[C@H](Nc3cccc(C(F)(F)F)c3)CCN12	/	/	.	/	/	/	/	/
O=C(NCCc1ccccn1)/C(=C/c1ccco1)NC(=O)c1ccccc1	.	.	.	.	.	.	/	/
NC(=O)CC1Nc2cccc3cccc(c23)NC1=O (centres undefined)	61	.	.	.	.	.	.	.
Cc1ccc(/C=C2\Oc3cc(OCC(=O)NN)ccc3C2=O)o1	39	/	.	.	73	.	.	.
CCc1nc2ccc(C(=O)NCc3cccs3)cn2c1N(CCC(C)C)CCN(C)C	/	/	.	/	/	/	/	/
Cc1ccc(S(=O)(=O)N2[C@@H](c3ccc(Cl)cc3)C(C(=O)OC(C)(C)C)=CC[C@H]2c2ccc(Cl)c(Cl)c2)cc1	/	/	.	/	/	/	/	/
CC(=O)c1c(C)[nH]c(C(=O)OCc2csc(CC(=O)Nc3ccccc3C)n2)c1C	/	/	.	/	/	/	/	/
O=C(N/N=C\C=C\c1ccc([N+](=O)[O-])o1)c1cccs1	53.7	/	.	.	99.7	52.7	.	.
CN(C)CCNc1oc(COc2ccc(Cl)cc2Cl)nc1C#N	.	.	.	.	.	62	/	/
CCOC(=O)C1C(=O)NC(c2ccccc2)=NC1c1ccc(O)c(OC)c1 (centres undefined)	56.2	.	.	.	.	.	.	.
CC1CCN(C(=O)CCNS(=O)(=O)c2ccc(Br)cc2)CC1	/	/	.	/	/	/	/	/
SMILES	HCV NS3 hel inh	core dimer inh	MLLE-PAM2 inh	DNA FID counter-1	eIF4H FP inh	PABP FP inh	NS3 helicase cf	DNA FID counter-2	others
CS(=O)(=O)Nc1ccc(C(=O)N2CCc3ccccc3C2)cc1	.	.	.	.	.	.	/	/
Cc1ccccc1Nc1n[nH]c(=S)s1	/	/	.	/	/	/	/	/
COc1cc2c(cc1NC(=O)Nc1ccc(F)cc1)oc1ccccc12	.	.	.	.	91.9	10.8	/	/
C[C@H](NC(=O)[C@@H]1CSC2c3ccccc3C(=O)N21)C(=O)NC1CCCCC1 (some centres undefined)	.	.	.	.	.	.	/	/
COc1ccc(N2CCN(C(=O)CN(c3ccccc3)S(=O)(=O)c3ccc(OC)cc3)CC2)cc1	40	.	.	.	.	.	.	.
Cc1c(Cl)cccc1NS(=O)(=O)c1ccc2c(c1)C1C=CCC1C(c1ccc(C(=O)O)cc1)N2 (centres undefined)	39	.	.	.	.	.	55	43
COc1ccc(CNc2nc(-c3ccccc3)nc3ccccc23)cc1OC	.	.	.	.	.	.	/	/
O=C1/C(=C/c2ccccc2Cl)SC(=S)N1CCCC(=O)N(CCO)c1ccccc1	.	.	.	.	.	.	/	/
CC(=O)C1=CCC(c2cccc(Cl)c2)N(S(=O)(=O)c2ccc(C)cc2)C1 (centres undefined)	/	/	.	/	/	/	/	/
C=CCn1c(SCCC)nc2sc3c(c2c1=O)CCc1ccccc1-3	60.2	.	.	.	.	.	.	.
COc1ccccc1NS(=O)(=O)c1cc(NC(=O)c2ccc(NC(C)=O)cc2)ccc1N1CCOCC1	/	/	.	/	/	/	/	/
CCN(CCNCC(O)COc1ccccc1C(C)C)c1cccc(C)c1 (centres undefined)	.	.	.	.	.	.	/	/
CN(C)c1ccc(NC(=O)Oc2ccccc2)cc1	44	.	.	.	.	.	.	.
O=C1OC(Nc2ncccn2)c2ccccc21 (centres undefined)	.	.	.	.	.	.	/	/
COc1ccc(-c2nc(CC(=O)Nc3cccc(S(=O)(=O)NC4=NCCC4)c3)cs2)cc1	/	/	.	/	/	/	/	/
COc1ccc(OC)c(C2C(C(=O)c3cc4ccccc4o3)=C(O)C(=O)N2c2cc(C)on2)c1 (centres undefined)	37.3	.	.	.	.	.	80.1	.	FID counter DR=.
COc1ccccc1NC(=O)c1cc2cc(Br)ccc2cc1O	.	.	.	.	80.2	.	87.3	.	FID counter DR=.
CCCS(=O)(=O)NC(=O)C1(C)CCN(C(=O)Cc2ccc(F)cc2)C1 (centres undefined)	/	/	.	/	/	/	/	/
CC1(C)Cc2c(C#N)c(NCCc3ccccc3)nc(-c3ccco3)c2CO1	40.2	.	.	.	.	.	62.9	.	FID counter DR=.
